Measurements reported in ChEMBL document CHEMBL2331102 (Bioorg Med Chem, 2013).
In brackets after ≈: the same amount, converted by molar mass.

Tests used:
[1] = Selectivity index, ratio of IC50 for rat L6 cells to IC50 for Trypanosoma cruzi Tulahuen TcVI extracellular trypomastigotes forms; type: toxicity, cell-based; conditions: read-out: Ratio IC50
In short: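 Ratio of the L6 myoblast cytotoxicity IC50 to the IC50 against β-galactosidase-expressing T. cruzi Tulahuen TcVI.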

L6 = experiment: Cytotoxicity against rat L6 cells after 72 hrs by Alamar Blue assay; type: cell-based; conditions: L6, 72 h
In short: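 Counter-screen for cytotoxicity in uninfected L6 rat skeletal muscle myoblasts, with IC50 recorded in µM.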

Trypanosoma cruzi = experiment: Antitrypanosomal activity against Trypanosoma cruzi Tulahuen TcVI extracellular trypomastigotes forms transfected with beta-galactosidase gene infected in rat L6 cells assessed as inhibition of parasite growth after 4 days; type: functional, organism-based; conditions: L6, 96 h
In short: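 L6 rat skeletal myoblasts were infected with extracellular trypomastigotes of β-galactosidase-transfected T. cruzi Tulahuen TcVI. After 48 h to establish infection, compound was added and incubation continued 4 days, exposing trypomastigote and intracellular amastigote forms.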

CYP3A4/5 = CYP3A4/5 (Homo sapiens, UniProt P08684+P20815); experiment: Inhibition of CYP3A4/5 in human liver microsomes assessed as reduction in testosterone-beta-hydroxylation; type: ADME, Microsome; conditions: probe testosterone
In short: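 CYP3A4 inhibition measured as inhibition of testosterone β-hydroxylation, reported as IC50 (µM).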

[2] = Kinetic solubility of the compound at pH 6.5 phosphate buffer by nephelometric analysis; type: physicochemical; conditions: read-out: Kinetic_solubility
In short: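 Kinetic solubility in phosphate buffer at pH 6.5, determined by nephelometry and reported in µg/mL.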

Compound | selectivity ratio [1] | IC50 (L6) [µM] | IC50 (Trypanosoma cruzi) [nM] | IC50 (CYP3A4/5) [µM] | solubility kinetic [2] [µg/mL]
CS(=O)(=O)N1CCN(C(c2ccc(C#N)cc2)c2cccnc2)CC1 (centres undefined) | > 100 | > 100 | 365 |  | 
CN(C)C(=O)N1CCN(C(c2ccc(Cl)cc2)c2cccnc2)CC1 (centres undefined) | > 100 | > 100 | 120 |  | 
COc1ccccc1N1CCN(C(c2ccc(C(F)(F)F)cc2)c2cnccn2)CC1 (centres undefined) | > 100 |  | 240 | 25 | 3.1 (≈ 7.24 µM)
O=C(C1CCCCC1)N1CCN(C(c2cccnc2)c2ccc(Cl)cc2F)CC1 (centres undefined) | > 100 |  | 28 | 3.9 | 6.3 (≈ 15.1 µM)
CC(C)(C)OC(=O)N1CCN(C(c2ccc(C(F)(F)F)cc2)c2cccnc2)CC1 (centres undefined) | > 100 |  | 17 |  | 
CC(C)(C)C(=O)N1CCN(C(c2ccc(C(F)(F)F)cc2)c2cccnc2)CC1 (centres undefined) | > 100 |  | 30 | 2.3 | 12.5 (≈ 30.8 µM)
Cc1noc(N2CCN(C(c3cccnc3)c3ccc(C(F)(F)F)cc3F)CC2)n1 (centres undefined) | > 100 |  | 17 |  | 
CS(=O)(=O)N1CCN(C(c2ccc(Cl)cc2)c2cncnc2)CC1 (centres undefined) | > 100 | > 100 | 880 |  | 
CC(C)(C)OC(=O)N1CCN(C(c2cccnc2)c2ccc(Cl)cc2F)CC1 (centres undefined) | > 100 |  | 20 | 1.9 | 3.1 (≈ 7.64 µM)
Fc1cc(Cl)ccc1C(c1cncnc1)N1CCN(c2ccccc2)CC1 (centres undefined) | > 100 |  | 78 |  | 
CC(C)(C)C(=O)N1CCN(C(c2cncnc2)c2ccc(Cl)cc2F)CC1 (centres undefined) | > 100 | > 100 | 81 | 7 | 25 (≈ 64 µM)
COc1ccccc1N1CCN(C(c2ccc(Cl)cc2)c2cccnc2)CC1 (centres undefined) | > 100 |  | 20 |  | 
CS(=O)(=O)N1CCN(C(c2ccc(Cl)cc2)c2cccnc2)CC1 (centres undefined) | > 100 | > 100 | 110 | 3.6 | 12.5 (≈ 34.2 µM)
O=C(Oc1ccccc1)N1CCN(C(c2ccc(Cl)cc2)c2cccnc2)CC1 (centres undefined) | > 100 |  | 8 |  | 
CC(C)(C)C(=O)N1CCN(C(c2cccnc2)c2ccc(Cl)cc2F)CC1 (centres undefined) | > 100 |  | 19 | 1 | 12.5 (≈ 32.1 µM)
CC(C)c1ccc(S(=O)(=O)N2CCN(C(c3ccc(Cl)cc3)c3cccnc3)CC2)cc1 (centres undefined) | > 100 |  | 12 |  | 
CC(C)c1ccc(S(=O)(=O)N2CCN(C(c3cncnc3)c3ccc(Cl)cc3F)CC2)cc1 (centres undefined) | > 100 | > 100 | 18 |  | 
N#Cc1ccc(C(c2cccnc2)N2CCN(C(=O)C3CC3)CC2)cc1 (centres undefined) | > 100 | > 100 | 281 |  | 
CS(=O)(=O)N1CCN(C(c2ccc(C(F)(F)F)cc2)c2cccnc2)CC1 (centres undefined) | > 100 | > 100 | 77 |  | 
CC(C)(C)OC(=O)N1CCN(C(c2cncnc2)c2ccc(Cl)cc2F)CC1 (centres undefined) | > 100 |  | 24 | 2.9 | 12.5 (≈ 30.7 µM)
CC(C)(C)C(=O)N1CCN(C(c2ccc(C#N)cc2)c2cccnc2)CC1 (centres undefined) | > 100 | > 100 | 254 |  | 
O=C(NC1CC1)N1CCN(C(c2ccc(C(F)(F)F)cc2)c2cccnc2)CC1 (centres undefined) | > 100 | > 100 | > 1000 |  | 
O=C(C1CC1)N1CCN(C(c2cncnc2)c2ccc(Cl)cc2F)CC1 (centres undefined) | > 100 | > 100 | 171 |  | 
Fc1cc(Cl)ccc1C(c1cccnc1)N1CCN(c2ncccn2)CC1 (centres undefined) | > 100 |  | 26 |  | 
Clc1ccc(C(c2cccnc2)N2CCN(c3ccccc3)CC2)cc1 (centres undefined) | > 100 |  | 34 |  | 
CC(C)c1ccc(NC(=O)N2CCN(C(c3cncnc3)c3ccc(Cl)cc3F)CC2)cc1 (centres undefined) | > 100 |  | 7 |  | 
CC(C)(C)NC(=O)N1CCN(C(c2cncnc2)c2ccc(Cl)cc2F)CC1 (centres undefined) | > 100 | > 100 | 54 | 6.9 | 50 (≈ 123 µM)
